Measured values of several laboratories.
Lines come from different studies, so protocols differ.

O=C(O)c1cn(C2CC2)c2cc(N3CCNCC3)c(F)cc2c1=O
MIC (Klebsiella aerogenes; microbial growth; ATCC35029): 2 µM

CNc1ccnc(SCC(=O)c2ccccc2)c1C#N
EC50 (Leishmania infantum; parasite growth; mouse Macrophage; intracellular, amastigote): > 64 µM

CC(C)(C)OC(=O)N[C@H]1CCN(c2cc(C(=O)NCC(=O)O)ccc2NC(=O)c2cc(Br)c(Br)[nH]2)C1
MIC (Klebsiella aerogenes; microbial growth, broth dilution; ATCC13408): > 32 µg/mL

Cc1cc(C)c(C#N)c(SCC(=O)c2ccccc2C)n1
EC50 (Leishmania infantum; parasite growth; mouse Macrophage; intracellular, amastigote): 7.38 µM

Cl.N[C@@H]1CCN(c2cc(C(=O)NCC(=O)O)ccc2NC(=O)c2cc(Br)c(Br)[nH]2)C1
MIC (Klebsiella aerogenes; microbial growth, broth dilution; ATCC13408): > 32 µg/mL

C=CC(=O)NC1CCN(c2ncc3ncnc(Nc4ccc(Oc5ccc6c(c5)ncn6C)c(C)c4)c3n2)CC1
EC50 (EKVX; cell growth or viability): 0.0025 µM

C=CC(=O)c1cccnc1Nc1cc(C(F)(F)F)ccc1OCc1ccccc1
GI50 (U-87 MG; cell growth or viability, SRB; 48 h): 9.65 µM

Cl.O=C(O)CNC(=O)c1ccc(NC(=O)c2cc(Br)c(Br)[nH]2)c(N2CCNCC2)c1
MIC (Klebsiella aerogenes; microbial growth, broth dilution; ATCC13408): > 32 µg/mL

CC(=NNC(=O)COc1ccc2c(C)c(Cc3ccccc3)c(=O)oc2c1C)c1ccc(Br)cc1
viability (HCT-116; cell growth or viability, MTT; 0.2 µg/mL): 66%

C=CC(=O)c1cccnc1Nc1cc(C(F)(F)F)ccc1OC
GI50 (U-87 MG; cell growth or viability, SRB; 48 h): 7.72 µM

Cc1[nH]c(C(=O)Nc2ccc(C(=O)NCC(=O)O)cc2N2CC[C@@H](N)C2)c(Cl)c1Cl.Cl
MIC (Klebsiella aerogenes; microbial growth, broth dilution; ATCC13408): > 32 µg/mL

COc1cccc(C(=O)COc2nc(C)cc(C)c2C#N)c1
EC50 (Leishmania infantum; parasite growth; mouse Macrophage; intracellular, amastigote): > 64 µM
